How the values were obtained:
[1] = molecular target: T1, Arachidonate 5-lipoxygenase-activating protein (Homo sapiens, UniProt P20292); assay: Inhibition of 5-lipoxygenase activating protein using human leukocyte membrane preparations
T1 sequence (P20292 whole entry): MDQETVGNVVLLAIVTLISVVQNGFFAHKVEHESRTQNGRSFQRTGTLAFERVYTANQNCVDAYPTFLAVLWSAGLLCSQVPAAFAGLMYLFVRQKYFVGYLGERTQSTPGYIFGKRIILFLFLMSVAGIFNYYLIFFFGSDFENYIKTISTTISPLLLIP
Method in brief: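 Binding assay on human leukocyte membrane preparations, measuring displacement of [¹²⁵I]-L-691,831 by drug. IC50 is the mean of at least two independent determinations unless the value came from a single titration.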

[2] = molecular target: T2, Polyunsaturated fatty acid 5-lipoxygenase (Homo sapiens, UniProt P09917); assay: Inhibition of Human 5-lipoxygenase
T2 sequence (P09917 whole entry): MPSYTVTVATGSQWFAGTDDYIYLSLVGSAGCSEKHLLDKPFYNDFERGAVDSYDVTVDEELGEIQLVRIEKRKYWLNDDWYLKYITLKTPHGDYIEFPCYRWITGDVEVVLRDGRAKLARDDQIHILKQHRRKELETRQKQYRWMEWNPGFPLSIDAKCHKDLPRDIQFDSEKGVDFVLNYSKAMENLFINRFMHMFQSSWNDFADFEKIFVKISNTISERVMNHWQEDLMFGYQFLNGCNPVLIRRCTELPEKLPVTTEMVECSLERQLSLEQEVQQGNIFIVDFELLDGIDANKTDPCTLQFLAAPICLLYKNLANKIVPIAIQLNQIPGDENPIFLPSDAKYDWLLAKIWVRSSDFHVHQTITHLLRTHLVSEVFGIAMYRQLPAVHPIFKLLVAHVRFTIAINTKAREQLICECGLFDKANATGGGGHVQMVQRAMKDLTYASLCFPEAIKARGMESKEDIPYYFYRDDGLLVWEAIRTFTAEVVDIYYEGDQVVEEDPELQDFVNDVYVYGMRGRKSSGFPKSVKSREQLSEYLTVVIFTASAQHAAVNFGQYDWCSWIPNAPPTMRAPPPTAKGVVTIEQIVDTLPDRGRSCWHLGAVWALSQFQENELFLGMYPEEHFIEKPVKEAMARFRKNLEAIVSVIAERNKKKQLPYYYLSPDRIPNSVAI
Method in brief: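 Enzyme source is the 100000g supernatant (S100) of insect cells overexpressing human 5-LO. Activity followed spectrophotometrically as 5-HPETE production. IC50 is the mean of at least two independent determinations unless the value came from a single titration.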

Rattus norvegicus = assay: Compound was tested for the inhibition of dyspnea in hyperreactive rats dosed at 5 mg/kg po; assay type: functional; conditions: for inhibition in vivo at 5 mg/kg: Rattus norvegicus, po
Method in brief: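 Inbred hyperreactive rats (n = 6) pretreated with methysergide 3 μg/kg iv. Sodium salt given po in 1% or 0.5% methocel 2 h before ovalbumin antigen challenge. Read-out is percent inhibition of dyspnea duration versus litter mate-matched vehicle-treated controls.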

[3] = Bioavailability in rat; assay type: ADME, organism-based; conditions: in vivo
Method in brief: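 Rats dosed with sodium salts, 20 mg/kg po in 1% methocel and 5 mg/kg iv in PEG 200 (n = 2); plasma profiles collected over 0–6 h. Bioavailability calculated as AUC_po/4 × AUC_iv.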

Row | IC50 [2] | bioavailability [3] | SMILES | inhibition in vivo at 5 mg/kg (Rattus norvegicus) | further results
1 | 55 nM | – | CC1Cc2c(OCc3ccccn3)ccc3c2c(c(CSc2ccccc2C(=O)O)n3Cc2ccc(Cl)cc2)S1 (stereo not given) | – | IC50 [1]: 760 nM
2 | 100 nM | – | CC1Cc2c(OCc3ccc4ccccc4n3)ccc3c2c(c(COc2ccccc2CC(=O)O)n3Cc2ccc(Cl)cc2)S1 (stereo not given) | – | IC50 [1]: 32 nM
3 | 70 nM | – | CC1Cc2c(OCc3ccc4ccccc4n3)ccc3c2c(c(CSc2ccccc2C(=O)O)n3Cc2ccc(Cl)cc2)S1 (stereo not given) | – | IC50 [1]: 72 nM
4 | 40 nM | – | CC1Cc2c(OCc3ccc(-c4ccccc4)cn3)ccc3c2c(c(CCOc2ccccc2CC(=O)O)n3Cc2cccc(Cl)c2)S1 (stereo not given) | – | –
5 | 23 nM | 44% | CC1Cc2c(OCc3ccc(-c4ccccc4)cn3)ccc3c2c(c(CCOc2ccccc2CC(=O)O)n3Cc2cccc(F)c2)S1 (stereo not given) | 59% | –
6 | 130 nM | – | CC1Cc2c(OCc3ccc(-c4ccccc4)cn3)ccc3c2c(c(CCOc2ccc(Cl)cc2C(=O)O)n3Cc2ccc(Cl)cc2)S1 (stereo not given) | – | –
7 | – | – | CCC(OCCc1c2c3c(c(OCc4ccc(-c5ccccc5)cn4)ccc3n1Cc1ccc(Cl)cc1)CC(C)S2)C(=O)O (stereo not given) | 50% | –
8 | 30 nM | 10% | CC1Cc2c(OCc3ccc(-c4ccccc4)cn3)ccc3c2c(c(CCSc2ccccc2C(=O)O)n3Cc2ccc(Cl)cc2)S1 (stereo not given) | – | –
9 | 26 nM | 35% | CC1Cc2c(OCc3ccc(-c4ccccc4)cn3)ccc3c2c(c(COc2ccccc2CC(=O)O)n3Cc2ccc(Cl)cc2)S1 (stereo not given) | 27% | –
10 | 175 nM | – | CC1Cc2c(OCc3cc4ccccc4cn3)ccc3c2c(c(CSc2ccccc2C(=O)O)n3Cc2ccc(Cl)cc2)S1 (stereo not given) | – | IC50 [1]: 2900 nM
11 | 170 nM | – | CC1Cc2c(OCc3ccc(-c4ccccc4)cn3)ccc3c2c(c(CCOc2cccc(C(=O)O)c2)n3Cc2ccc(Cl)cc2)S1 (stereo not given) | – | –
12 | 60 nM | 37% | CC1Cc2c(OCc3ccc(-c4ccccc4)cn3)ccc3c2c(c(CCOc2ccccc2C(=O)O)n3Cc2ccc(Cl)cc2)S1 (stereo not given) | 42% | –
13 | 30 nM | < 5% | CC1Cc2c(OCc3ccc(-c4ccccc4)cn3)ccc3c2c(c(CSc2ccccc2C(=O)O)n3Cc2ccc(Cl)cc2)S1 (stereo not given) | – | –
14 | 60 nM | 4% | CC1Cc2c(OCc3ccc(-c4ccccc4)cn3)ccc3c2c(c(CCOc2ccccc2CC(=O)O)n3Cc2ccc(F)cc2)S1 (stereo not given) | 36% | –
15 | 360 nM | – | CC1Cc2c(OCc3ccc(-c4ccccc4)cn3)ccc3c2c(c(CCc2ccccc2C(=O)O)n3Cc2ccc(Cl)cc2)S1 (stereo not given) | – | –
16 | 62 nM | – | CC1Cc2c(OCc3ccc(-c4ccccc4)cn3)ccc3c2c(c(COCc2ccccc2C(=O)O)n3Cc2ccc(Cl)cc2)S1 (stereo not given) | – | –
17 | 52 nM | – | COc1ccc(COc2ccc3c4c2CC(C)Sc4c(CSc2ccccc2C(=O)O)n3Cc2ccc(Cl)cc2)nc1 (stereo not given) | – | IC50 [1]: 370 nM
18 | 60 nM | 15% | CC1Cc2c(OCc3ccc(-c4ccccc4)cn3)ccc3c2c(c(CCOc2ccccc2CC(=O)O)n3Cc2ccc(Cl)cc2)S1 (stereo not given) | 47% | –
19 | 18 nM | – | CC1Cc2c(OCc3ccc(-c4ccccc4)cn3)ccc3c2c(c(COc2ccccc2CC(=O)O)n3Cc2cccc(Cl)c2)S1 (stereo in doubt; 14b) | 74% | F [3]: 11%
20 | 95 nM | – | CC1Cc2c(OCc3ccc(-c4ccccc4)cn3)ccc3c2c(c(COc2ccccc2CC(=O)O)n3Cc2cccc(Cl)c2)S1 (stereo in doubt; (+)14b) | – | –
21 | 10 nM | – | CC1Cc2c(OCc3ccc(-c4ccccc4)cn3)ccc3c2c(c(COc2ccccc2CC(=O)O)n3Cc2cccc(Cl)c2)S1 (stereo in doubt; (-)14b) | – | Inhibition (Rattus norvegicus; 5 mg/kg): 58%; F [3]: 32%
22 | > 10000 nM | – | CC(C)(C)Sc1c(CC(C)(C)C(=O)O)n(Cc2ccc(Cl)cc2)c2ccc(OCc3ccc4ccccc4n3)cc12 [QUIFLAPON] | – | IC50 [1]: 1.6 nM

Row | SMILES | IC50 [2] | bioavailability [3] | inhibition in vivo at 5 mg/kg (Rattus norvegicus) | further results
23 | CC(C)c1ccc2c(c1)c(SC(C)(C)C)c(CC(C)(C)C(=O)O)n2Cc1ccc(Cl)cc1 | > 10 nM | – | – | –
